Results as given in publication PMC3819105 (Biomaterials science, 2013).
Where a SMILES comes first, the peptide text is derived from it. [ ]: non-standard residue; d: D form. Hica(2S) = CC(C)C[C@H](O)C(=O)O

Key:
[1] = Solubility limit in water; type: physicochemical
[2] = TEM of nanofiber formation and degradation; type: physicochemical; conditions: 2 mM in PBS, 37°C, 7 days
[3] = Macroscopic hydrogel degradation visualised with Congo red; type: physicochemical
Outline: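 50 µM Congo red added to the aqueous peptide solution (sonicated, held overnight at room temperature) while making 15 mM gels. Gels pipetted into multi-well dishes, immersed in PBS at 37°C and photographed over 28 days.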

[4] = Oscillating rheometry of hydrogels; type: physicochemical
Outline: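 Peptide held overnight in water at 30 or 15 mM, cast on a glass slide inside an 8-mm filter-paper ring, and gelled under a PBS overlay for 2 h. PBS removed, parallel-plate frequency sweep 0.1–3.162 Hz at 0.1% strain, harmonic distortion under 10%. For ageing, gels held submerged in PBS at 37°C for 1 or 3 days. Mean ± SD of 3–5 separate gels; G'/G'' at 1 Hz compared by ANOVA-Tukey or t-test, p<0.05.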

[5] = tested on: C3H10T½ cells; test: 3D microgel cell culture; type: cell-based, mouse; conditions: C3H10T½ cells in hydrogel
Outline: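 Cells kept in Eagle's Basal Medium with 10% FBS, L-glutamine, 1 mM sodium pyruvate and non-essential amino acids. They were trypsinized, resuspended at 6,000 cells/µL in 10% sucrose with antibiotics, and mixed 1:2 with 22.5 mM aqueous peptide. The mixture (2,000 cells/µL) was pipetted into culture medium in 4–5 µL droplets to gel. Phase contrast imaging at day 3. MTS at 4 h, 3 and 5 days; mean ± SD of 3 wells.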

[6] = tested on: α-chymotrypsin; conditions: cited from earlier work
[7] = tested on: trypsin; conditions: cited from earlier work
[8] = tested on: papain; conditions: cited from earlier work

Row | Molecule | solubility [1] [mM] | Nanofiber state by TEM at day 7 [2] | Time for which integrity of acellular hydrogel could be maintained ([3]; 15 mM acellular hydrogel, PBS, 37°C) | Gel appearance over 28 days (Congo red stained) ([3]; 15 mM hydrogel, immersed in PBS at 37°C, 28 days, representative of 3 gels) | Storage modulus of hydrogel ([4]; 30 mM hydrogel, PBS-gelled 2 hours, 0.1% strain, mean of 3 – 5 samples) [kPa] | Storage modulus (G') relative to Q11 hydrogel ([4]; 30 mM hydrogels, PBS-gelled 2 hours, 0.1% strain, calculated at 1 Hz) | Change of hydrogel moduli (G', G'') over time ([4]; hydrogels submerged in PBS, 37°C, up to day 3) | Proliferation of encapsulated cells ([5]; over 5 days, MTS assay, 3 wells) | Morphology of encapsulated cells ([5]; phase contrast) | Resistance to proteolysis [6] | Resistance to proteolysis [7] | Resistance to proteolysis [8]
1 | CC(=O)N[C@@H](CCC(N)=O)C(=O)N[C@@H](CCC(N)=O)C(=O)N[C@@H](CCCCN)C(=O)N[C@@H](Cc1ccccc1)C(=O)N[C@@H](CCC(N)=O)C(=O)O[C@@H](CC(C)C)C(=O)N[C@@H](CCC(N)=O)C(=O)N[C@@H](Cc1ccccc1)C(=O)N[C@@H](CCC(=O)O)C(=O)N[C@@H](CCC(N)=O)C(=O)N[C@@H](CCC(N)=O)C(N)=O [Depsi-L] (Ac-QQKFQ[Hica(2S)]QFEQQ-NH2; N-terminus assumed) | ≥ 30 | shorter and thinner | about 14 days | faded and disappeared | > 100 | about 6 times | decreased significantly | proliferated | more spread morphology |  |  | 
2 | (AEAEAKAK)2 |  |  |  |  |  |  |  |  |  | highly resistant | highly resistant | highly resistant
